High-throughput results: PubChem, several laboratories
Shown are actives, neighbours in structure and some others; about 1.5% of the full set was active somewhere.
FID counter: counter-screen for HCV NS3 helicase inhibitors: DNA intercalator displacement | DNA fluorescent intercalator displacement, fluorescence | inhibition, % at 7.9 µM | 290,000 compounds, 0.17% hits; in the data active = inhibition above about 37%;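 note: 0% = vehicle and 100% = reference compound; higher means more ethidium bromide displaced from hairpin DNA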
MEX-5 binding: C. elegans MEX-5 TCR-2 RNA binding activity; MEX-5/FITC-TCR2 RNA binding, fluorescence polarization; hits give low values; 300,000 compounds, 0.38% hits; Q9XUB2; activity score (negative = inhibition of binding), % at 10 µM;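 active = inhibition past about -25% in most replicates, and total fluorescence under double the plate's negative control median, limit read from the data; inconclusive = replicates evenly split on the limit, or fluorescence at least double controls; inactive = too little inhibition in most replicates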;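 note: 0% = DMSO and -100% = 5 µM competing unlabeled TCR2 RNA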
CendR NRP1 mod: NRP-1/CendR interaction modulation; AID 602438; 360,000 compounds, 0.85% hits; inhibition, % at 25 µM; O14786; FAM-RPARPAR peptide binding to NRP-1, fluorescence polarization;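 active = inhibition or corrected inhibition above about 18%, plus a signal ratio from 0.5 to 1.5, limit read from the data, passing the limit was not always enough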
Target sequence (O14786 whole entry, looked up): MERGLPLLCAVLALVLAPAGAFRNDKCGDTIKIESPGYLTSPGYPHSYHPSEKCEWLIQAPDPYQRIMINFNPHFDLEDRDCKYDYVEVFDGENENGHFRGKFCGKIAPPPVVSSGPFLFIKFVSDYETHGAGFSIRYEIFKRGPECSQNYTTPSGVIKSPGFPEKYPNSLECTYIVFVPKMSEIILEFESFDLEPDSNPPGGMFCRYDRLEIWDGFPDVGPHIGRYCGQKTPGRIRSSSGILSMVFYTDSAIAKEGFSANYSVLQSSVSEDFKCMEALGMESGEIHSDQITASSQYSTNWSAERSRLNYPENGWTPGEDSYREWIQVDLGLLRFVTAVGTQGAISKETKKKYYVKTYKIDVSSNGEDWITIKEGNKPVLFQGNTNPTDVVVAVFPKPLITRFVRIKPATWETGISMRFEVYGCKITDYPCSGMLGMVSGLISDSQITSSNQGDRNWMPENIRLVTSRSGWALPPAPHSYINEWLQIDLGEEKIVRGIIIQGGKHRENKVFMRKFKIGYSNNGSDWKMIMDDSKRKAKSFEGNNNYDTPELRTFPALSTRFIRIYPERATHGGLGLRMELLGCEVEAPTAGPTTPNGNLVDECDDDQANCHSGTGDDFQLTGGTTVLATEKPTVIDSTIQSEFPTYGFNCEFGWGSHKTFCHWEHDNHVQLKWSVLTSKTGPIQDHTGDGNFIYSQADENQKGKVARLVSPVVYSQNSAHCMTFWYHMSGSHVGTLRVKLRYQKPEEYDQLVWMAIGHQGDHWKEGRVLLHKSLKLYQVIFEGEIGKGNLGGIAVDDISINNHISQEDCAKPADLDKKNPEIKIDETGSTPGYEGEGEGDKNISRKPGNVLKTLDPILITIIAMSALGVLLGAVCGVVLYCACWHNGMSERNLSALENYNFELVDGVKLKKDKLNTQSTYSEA
HCV core dimer: HCV core protein dimerization inhibition | inhibition, % at 5 µM | 300,000 compounds, 0.33% hits | TR-FRET GST/Flag-core106 dimerization, 1536-well | AID 1899;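 active = inhibition above the mean of all tested compounds plus 3 SD, set per screening campaign, cut at about 45% in these data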
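Test system: GST/Flag-tagged HCV core106 proteins; Medium: KF-containing HEPES buffer, pH 7.45, DTT, CHAPS, BSA; Times: compound-protein-antibody incubation 4 h at 22.5 °C; Detection: TR-FRET 671 and 617 nm emission; Benchmarks: wells lacking GST-core106 and wells with excess unlabelled core106.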
Numbers without * were called inactive; ? = inconclusive; / = no result given.

SMILES | FID counter | MEX-5 binding | CendR NRP1 mod | HCV core dimer
COc1ccc(N2CCN(c3nc4cc(C)ccc4cc3C=O)CC2)cc1 | -17.3 | 1.0 | -4.1 | 14.5
COC(C[C@H]1O[C@H]1[C@@H](O)[C@@H](C)OCc1ccccc1)OC | / | 0.2 | 20.2* | /
Cc1nn(CC(=O)NCCCN2CCN(C)CC2)c(=O)c2cc(-c3ccccc3)nn12 | 20.5 | 1.8 | 5.6 | -2.5
O=C(O)C1Nc2c(Cl)cc(Cl)c(Cl)c2C2C=CCC12 (stereo unspecified) | -8.9 | -2.2 | -23.7 | 43.3
CC(C)[C@H]1C=C(C(=O)O)O[C@@H](OCCCCO)C1 | / | 1.8 | 26.0* | -16.0
Cc1ccc(NC(=O)COC(=O)CCc2c(C)nc3ncnn3c2C)cc1C | / | / | 24.5* | /
CCN1CCN(c2cc(C)c3cc(NC(=O)c4ccc(OC)c(OC)c4)ccc3n2)CC1 | 2.9 | 1.8 | -20.1 | -28.7
COc1cc(NC(=O)c2ccc(-c3cnn(C)c3)c3ccoc23)cc(OC)c1OC | / | / | -9.1 | /
O=C1CCc2cc(S(=O)(=O)NC3CCCCC3)ccc2N1 | / | / | -1.6 | /
O=C(Nc1cc(-c2ccccc2)[nH]n1)c1ccccc1 | -7.0 | 0.3 | 25.1* | -6.3
Cc1c2cnn(CC(=O)Nc3c(F)c(F)cc(F)c3F)c(=O)c2c(C)n1Cc1ccccc1F | -23.5 | 0.3 | -40.7 | 55.3*
CN(Cc1ccccc1)C(=O)CN1CCN(S(=O)(=O)c2ccccc2F)CC1 | / | / | -3.7 | /
Nc1cccc(C(=O)OCC(=O)Nc2cccc3c2C(=O)c2ccccc2C3=O)c1 | -0.3 | -0.4 | 24.8 | 17.3
CCN(CC)C(=O)c1nc[nH]c1C(=O)N1CCN(c2ccccc2)CC1 | / | / | 30.3* | /
CS(=O)(=O)N1CCCCC1CCN1CCCCC1 (stereo unspecified) | / | / | 6.0 | /
O=C(Nc1ccc2c(c1)CN(C(=O)Nc1ccc(F)cc1)CC2)c1ccccn1 | / | / | 12.6 | /
O=C(Nc1cccc(C(F)(F)F)c1)c1ccc2nc(-c3ccco3)c(-c3ccco3)nc2c1 | -11.3 | 1.3 | -56.6 | 74.0*
Nc1c(C(=O)O)ccc2c1C(=O)c1ccccc1C2=O | -7.9 | -13.1 | 5.2 | -37.7
CCOc1ccc(C2=C(C=C(C#N)C#N)C(c3ccccc3)c3ccccc3O2)cc1 (stereo unspecified) | -11.5 | 2.7 | 1.4 | 6.9
O=C(Nc1nnc(SCc2ccc(F)cc2)s1)C1CC(=O)N(c2ccc3c(c2)OCCO3)C1 (stereo unspecified) | -7.3 | 1.8 | -0.3 | 15.7
c1ccc(-c2nc(-c3ccccn3)nc(-c3ccccn3)n2)nc1 | -12.7 | -39.5* | -14.7 | 0.3
CCN(CC)CCNC(=S)Nc1ccc2nc(N3CCN(CC)CC3)cc(C)c2c1 | 38.5* | 0.4 | 11.9 | 0.0
O=C(c1ccccc1)N1CCC(O)(c2ccc3c(c2)OCO3)CC1 | -8.1 | 0.1 | 7.3 | -1.9
NC(=O)C1CCN(c2nc(-c3ccccc3F)cs2)CC1 | / | / | 25.1* | /
CC(CO)NS(=O)(=O)c1cc(Cl)ccc1F (stereo unspecified) | / | / | 11.7 | /
SMILES | FID counter | MEX-5 binding | CendR NRP1 mod | HCV core dimer
CN(C)CCCNc1cc(C(C)(C)C)nc2c(-c3ccccc3)cnn12 | 48.5* | 2.7 | -4.1 | -11.5
Cc1ccc(C(=O)Nn2cnnc2)cc1[N+](=O)[O-] | -3.8 | 1.7 | 26.1* | 1.5
CCOc1cc(/C=C2\SC(=Nc3ccc(CC)cc3)NC2=O)ccc1OCC(=O)O | -0.2 | -43.6* | -120.9 | 17.2
CCCNC(=O)C1(C)CCN1C(=O)c1ccc(C(C)(C)C)cc1 (stereo unspecified) | / | / | 1.9 | /
CC(=O)NN1C(=O)c2ccccc2NC1c1ccccn1 (stereo unspecified) | -1.5 | -0.6 | 1.2 | 1.0
CCCc1nc2ccc(C)cn2c1Cc1ccccc1C(F)(F)F | / | / | -16.0 | /
CCC(C)(C)c1ccc(OCCCC[n+]2ccc(C)cc2)c(C(C)(C)CC)c1 | 45.7* | 4.9 | / | -6.4
CCCCn1c(=N)n(CC(O)COc2ccc(C)cc2)c2ccccc21 (stereo unspecified) | 41.4* | 0.9 | 12.3 | -4.3
COc1ccc([N+](=O)[O-])cc1NC(=O)COC(=O)C12CC3CC(CC(O)(C3)C1)C2 | / | / | 15.3 | /
CC(=O)c1ccc2c(c1)CC1(C2)Cc2cc3c(cc2C1)C(=O)CC3 (stereo unspecified) | / | / | -1.4 | /
O=C(c1ccc2nc(-c3ccco3)c(-c3ccco3)nc2c1)N1CCN(c2ccccc2)CC1 | -18.8 | -1.6 | -1.7 | 24.8
CCCCC1=CC2=C(c3ccco3)C(=O)C(C)(OC(=O)c3ccc(OC)cc3)C(=O)C2=CN1CCOC (stereo unspecified) | / | -5.0 | 28.5* | 20.6
O=C(/C=C/CCc1ccc2c(c1)OCO2)N1CCCCC1 | / | / | 22.9* | /
